PubChem BioAssay AID504674 (Southern Research Specialized Biocontainment Screening …, 2011)
Activity calls are given as the source filed them.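 The calls were made as follows: active = cell viability under 70% at any tested concentration, a measure not printed in our tables; inactive = the rest.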

System: HEp-2 viability, ATP luminescence (CellTiter-Glo)
Experiment: HEp-2 viability by ATP luminescence – cell-based, CellTiter-Glo, synthesized compounds, set 7, cytotoxicity control for RSV inhibitor project, dose response (AID 504674)
Method in brief: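 Times: compound exposure of 6 days at 37 °C, 5% CO2 / System: HEp-2 human cell line, cell viability / Amount: 10,595 HEp-2 cells per well / Detection: CellTiter-Glo luminescence / Evaluation: % viability versus median cell-only wells, CC50 from 4-parameter fit bounded 0–100 / Doses: 8-point twofold dilution series, 50 to 0.39 µM, 0.5% DMSO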

Structure (SMILES)	CC50
Cc1ccc(Cn2c(=O)n(Cc3ccc(C(=O)NC4CCCCC4)cc3)c(=O)c3ccccc32)cc1	> 50 µM (inactive)
O=C(NCc1ccc(Cl)cc1)C1CCN(S(=O)(=O)c2cccc3nonc23)CC1	> 50 µM (inactive)
COCCCNC(=O)c1ccc(Cn2c(=O)c3ccc(C)cc3n(Cc3ccc(C)cc3)c2=O)cc1	> 50 µM (inactive)
Cc1ccc(Cn2c(=O)n(Cc3ccc(C(=O)N(C)C)cc3)c(=O)c3ccccc32)cc1	11 µM
O=C(NCc1cccc(Cl)c1)C1CCN(S(=O)(=O)c2cccc3nonc23)CC1	> 50 µM (inactive)
Cc1ccc(NC(=O)[C@@H]2CCCN2S(=O)(=O)c2cccc3nonc23)c(C)c1	> 50 µM (inactive)
Cc1ccc(Cl)cc1NC(=O)[C@@H]1CCCN1S(=O)(=O)c1cccc2cccnc12	13 µM
COc1ccc(C)c(NC(=O)[C@@H]2CCCN2S(=O)(=O)c2cccc3cccnc23)c1	> 50 µM (inactive)
Cc1ccc(Cn2c(=O)n(Cc3ccc(C(=O)N4CCCC4)cc3)c(=O)c3ccccc32)cc1	4.6 µM
COc1ccccc1NC(=O)[C@@H]1CCCN1S(=O)(=O)c1cccc2nonc12	> 50 µM (inactive)
COCCCNC(=O)c1ccc(Cn2c(=O)c3ccc(OC)cc3n(Cc3ccc(C)cc3)c2=O)cc1	11.7 µM
Cc1ccc(Cn2c(=O)n(Cc3ccc(C(=O)N4CCOCC4)cc3)c(=O)c3ccccc32)cc1	16.6 µM
Cc1ccc(CNC(=O)C2CCN(S(=O)(=O)c3cccc4nonc34)CC2)c(C)c1	> 50 µM (inactive)
COCCNC(=O)c1ccc(Cn2c(=O)c3ccccc3n(Cc3ccc(C)cc3)c2=O)cc1	> 50 µM (inactive)
Cc1ccc(Cn2c(=O)n(Cc3ccc(C(=O)N4CCCCC4)cc3)c(=O)c3ccccc32)cc1	5.12 µM
COCCCNC(=O)c1ccc(Cn2c(=O)c3ccc(C(F)(F)F)cc3n(Cc3ccc(C)cc3)c2=O)cc1	> 50 µM (inactive)
